According to publication PMC2191409 (The Journal of Experimental Medicine, 1994):

Test system: MZ2-MEL.61 cells (D-) expressing HLA-A1
Assay: Peptide sensitization assay
Format: cell-based, human
Details: CTL clone 20/38
Outline: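 Target cells (MZ2-MEL.61, antigen-loss D− variant, HLA-A1+) were 51Cr-labelled for 1 h at 37°C and washed extensively. 1,000 cells/well were preincubated 30 min at 37°C with various concentrations of synthetic test peptide (>90% HPLC purity; stock in 0.02 M PBS). CTL 20/38 were then added in equal volume at E/T 10:1. Chromium release was read after 4 h at 37°C. D+ and D− MZ2-MEL cells without peptide served as reference.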

EVDPIGHVY [MAGE-6 derived peptide]
Recognition by the anti-MZ2-D CTL clone: not recognized
